A short description of one data set: Pharmacokinetics in mice. Type of data set: in vivo. As to conditions: female, CD1, mouse, plasma, po, 20 mg/kg. An outline of the steps: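 Female CD1 mice and male beagle dogs received test compound orally in 0.5% methylcellulose:0.5% Tween-80 or intravenously in saline, both at 5 mL/kg. After oral dosing, plasma concentrations were measured at 30 min, 1 h, 3 h, 8 h and 24 h.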

Data set [1] addresses T1, MST1 (Homo sapiens, UniProt Q13043).
T1 sequence (Q13043 1-487): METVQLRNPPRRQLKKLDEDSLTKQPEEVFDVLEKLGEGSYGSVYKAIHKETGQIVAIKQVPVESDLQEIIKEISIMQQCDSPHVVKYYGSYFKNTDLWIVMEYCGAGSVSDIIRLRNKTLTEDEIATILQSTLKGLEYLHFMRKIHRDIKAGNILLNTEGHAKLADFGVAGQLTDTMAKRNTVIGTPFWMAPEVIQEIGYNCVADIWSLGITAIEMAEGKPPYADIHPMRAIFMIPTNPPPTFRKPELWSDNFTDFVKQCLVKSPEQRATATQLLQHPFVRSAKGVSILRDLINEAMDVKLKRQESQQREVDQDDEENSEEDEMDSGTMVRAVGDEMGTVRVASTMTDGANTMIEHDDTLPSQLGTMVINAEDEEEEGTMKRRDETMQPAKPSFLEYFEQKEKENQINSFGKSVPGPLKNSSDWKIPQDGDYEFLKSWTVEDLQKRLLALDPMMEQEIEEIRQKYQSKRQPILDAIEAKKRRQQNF
As to conditions: high-throughput MST1 inhibition screen ref 16, 17; cited from earlier work.

The target in data set [2] is T1, MST1. In words: MST1 inhibition. The class given is biochemical. The note with it: vs neratinib.
The next data set addresses EGFR (Homo sapiens, UniProt P00533). In words: EGFR inhibition. The class given is biochemical.
A further data set has as its system MST1/2. As to conditions: cited from earlier work.

EGFR, sequence (P00533 25-1210): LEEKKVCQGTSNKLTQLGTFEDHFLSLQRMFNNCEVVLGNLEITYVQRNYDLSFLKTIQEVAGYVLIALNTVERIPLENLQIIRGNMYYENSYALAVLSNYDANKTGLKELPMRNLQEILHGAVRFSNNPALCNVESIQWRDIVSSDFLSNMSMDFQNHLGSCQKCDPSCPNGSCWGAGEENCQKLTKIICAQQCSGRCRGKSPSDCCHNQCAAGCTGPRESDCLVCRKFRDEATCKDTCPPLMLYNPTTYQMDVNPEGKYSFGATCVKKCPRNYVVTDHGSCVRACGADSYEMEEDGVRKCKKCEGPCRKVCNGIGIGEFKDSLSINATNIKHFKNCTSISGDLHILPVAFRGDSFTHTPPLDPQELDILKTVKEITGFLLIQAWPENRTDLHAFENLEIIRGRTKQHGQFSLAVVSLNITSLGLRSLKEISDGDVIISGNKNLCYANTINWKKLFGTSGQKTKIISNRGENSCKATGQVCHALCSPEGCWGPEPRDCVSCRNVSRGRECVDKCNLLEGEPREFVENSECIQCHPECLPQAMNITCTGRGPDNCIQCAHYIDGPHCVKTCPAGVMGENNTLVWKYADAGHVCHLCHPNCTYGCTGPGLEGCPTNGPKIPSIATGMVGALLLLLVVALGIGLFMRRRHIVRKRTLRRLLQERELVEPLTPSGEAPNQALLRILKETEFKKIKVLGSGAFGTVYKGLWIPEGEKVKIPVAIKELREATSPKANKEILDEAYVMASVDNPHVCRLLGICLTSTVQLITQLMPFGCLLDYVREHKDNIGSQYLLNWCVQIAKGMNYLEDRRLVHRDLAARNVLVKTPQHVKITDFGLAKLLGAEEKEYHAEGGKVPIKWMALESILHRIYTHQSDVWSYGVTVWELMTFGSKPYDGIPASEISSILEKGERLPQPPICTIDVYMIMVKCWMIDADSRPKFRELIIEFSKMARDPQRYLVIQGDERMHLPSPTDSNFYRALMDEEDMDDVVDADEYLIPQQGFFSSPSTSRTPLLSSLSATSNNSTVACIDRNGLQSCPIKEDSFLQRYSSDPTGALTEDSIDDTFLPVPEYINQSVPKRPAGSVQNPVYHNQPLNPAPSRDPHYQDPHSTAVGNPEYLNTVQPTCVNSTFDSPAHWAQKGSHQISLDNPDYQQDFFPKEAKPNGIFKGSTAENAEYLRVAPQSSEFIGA

As usually defined, the AUC(0-t) is exposure summed from dosing to a finite time, without extrapolation to infinity. The low end stands for less exposure, the high end for more exposure. The Cmax is the highest concentration seen after dosing. By MRT is commonly meant the average time that molecules of a dose stay in the body. One may read the Tmax as the time at which the peak concentration occurs. For the compound `CCOc1cc2ncc(C#N)c(Nc3ccc(OCc4ccccn4)c(Cl)c3)c2cc1NC(=O)/C=C/CN(C)C` [Neratinib], in the data set “Pharmacokinetics in mice”, the AUC(0-t) stood at 3120 ng·h/mL, the Cmax came out at 342 ± 152 ng/mL, the MRT came out at 5.4 ± 1.3 h and the Tmax is 4 ± 3 h. Moreover, the “MST1 inhibitory activity (in words)” value at MST1 [1] is “high MST1 inhibitory activity”.
As a reminder, the IC50 is the concentration that gives 50% inhibition. As for `CCOc1cc2ncc(C#N)c(Nc3ccc(OCc4ccccn4)c(Cl)c3)c2cc1NC(=O)CCCN(C)C` [mBNB885], the “MST1 activity (in words)” value at MST1 [2] is listed as “preserved MST1 activity”. At EGFR (compared with preceding/parent compound), the “fold reduction in potency toward EGFR / EGFR inhibition” value came to 5 fold. Also, at EGFR (read-out: EGFR IC50), the IC50 worked out at 1.42 nM.
In the case of XMU-MP-1, the “MST1/2 inhibition (in words)” value in the data set with MST1/2 is “selective MST1/2 inhibition”.

Source of the values: publication PMC10962727 (PNAS Nexus, 2024).
